Assay results reported in ChEMBL document CHEMBL1141501, “Identification of a potent new chemotype for the selective inhibition of PDE4” (Bioorg Med Chem Lett, 2008).
The source made the active and inactive calls. The calls are words filed in the database; no cut-off is given here.

Experiments:
[1] = target: Phosphodiesterase 4 (Homo sapiens, UniProt P27815+Q08499+Q07343+Q08493); test: Inhibition of human PDE4A1A by IMAP technology; type: protein assay
In short: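 Human PDE4A1A at 0.05 ng/μl final, in 10 mM Tris pH 7.2 with 0.1% BSA, 10 mM MgCl2, 1 mM DTT and 0.05% NaN3. Compound pin-transferred, then 5 min at RT before adding 100 nM cAMP (final). After 40 min at RT, IMAP binding reagent was added and incubated 1–4 h at RT.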

[2] = target: Dual specificity calcium/calmodulin-dependent 3',5'-cyclic nucleotide phosphodiesterase 1A (Homo sapiens, UniProt P54750); test: Inhibition of PDE1A
[3] = target: Dual specificity calcium/calmodulin-dependent 3',5'-cyclic nucleotide phosphodiesterase 1B (Homo sapiens, UniProt Q01064); test: Inhibition of PDE1B
[4] = target: cGMP-inhibited 3',5'-cyclic phosphodiesterase 3A (Homo sapiens, UniProt Q14432); test: Inhibition of PDE3A
[5] = target: High affinity 3',5'-cyclic-AMP phosphodiesterase 7A (Homo sapiens) (UniProt Q13946); test: Inhibition of PDE7A
[6] = target: 3',5'-cyclic-AMP phosphodiesterase 7B (Homo sapiens) (UniProt Q9NP56); test: Inhibition of PDE7B
[7] = target: High affinity cGMP-specific 3',5'-cyclic phosphodiesterase 9A (Homo sapiens) (UniProt O76083); test: Inhibition of PDE9A
[8] = target: cAMP and cAMP-inhibited cGMP 3',5'-cyclic phosphodiesterase 10A (Homo sapiens, UniProt Q9Y233); test: Inhibition of PDE10A
[9] = target: cGMP-specific 3',5'-cyclic phosphodiesterase (Homo sapiens, UniProt O76074)
[10] = target: Dual 3',5'-cyclic-AMP and -GMP phosphodiesterase 11A (Homo sapiens, UniProt Q9HCR9)

Sequence of Dual specificity calcium/calmodulin-dependent 3',5'-cyclic nucleotide phosphodiesterase 1B (Q01064 whole entry): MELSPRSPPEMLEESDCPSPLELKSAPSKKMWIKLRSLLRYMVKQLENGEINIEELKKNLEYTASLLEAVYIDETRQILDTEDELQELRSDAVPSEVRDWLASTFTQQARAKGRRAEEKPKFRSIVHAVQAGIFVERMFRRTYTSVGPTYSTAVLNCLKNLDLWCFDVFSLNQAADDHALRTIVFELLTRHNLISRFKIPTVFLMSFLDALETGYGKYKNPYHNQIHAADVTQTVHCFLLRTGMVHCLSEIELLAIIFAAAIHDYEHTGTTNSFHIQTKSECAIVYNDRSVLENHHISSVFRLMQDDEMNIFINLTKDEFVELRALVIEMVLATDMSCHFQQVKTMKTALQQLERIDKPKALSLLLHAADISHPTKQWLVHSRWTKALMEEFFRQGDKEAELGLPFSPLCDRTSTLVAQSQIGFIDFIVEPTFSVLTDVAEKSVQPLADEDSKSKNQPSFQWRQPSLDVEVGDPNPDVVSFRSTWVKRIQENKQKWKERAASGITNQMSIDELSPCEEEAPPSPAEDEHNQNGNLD
Sequence of cAMP and cAMP-inhibited cGMP 3',5'-cyclic phosphodiesterase 10A (Q9Y233 whole entry): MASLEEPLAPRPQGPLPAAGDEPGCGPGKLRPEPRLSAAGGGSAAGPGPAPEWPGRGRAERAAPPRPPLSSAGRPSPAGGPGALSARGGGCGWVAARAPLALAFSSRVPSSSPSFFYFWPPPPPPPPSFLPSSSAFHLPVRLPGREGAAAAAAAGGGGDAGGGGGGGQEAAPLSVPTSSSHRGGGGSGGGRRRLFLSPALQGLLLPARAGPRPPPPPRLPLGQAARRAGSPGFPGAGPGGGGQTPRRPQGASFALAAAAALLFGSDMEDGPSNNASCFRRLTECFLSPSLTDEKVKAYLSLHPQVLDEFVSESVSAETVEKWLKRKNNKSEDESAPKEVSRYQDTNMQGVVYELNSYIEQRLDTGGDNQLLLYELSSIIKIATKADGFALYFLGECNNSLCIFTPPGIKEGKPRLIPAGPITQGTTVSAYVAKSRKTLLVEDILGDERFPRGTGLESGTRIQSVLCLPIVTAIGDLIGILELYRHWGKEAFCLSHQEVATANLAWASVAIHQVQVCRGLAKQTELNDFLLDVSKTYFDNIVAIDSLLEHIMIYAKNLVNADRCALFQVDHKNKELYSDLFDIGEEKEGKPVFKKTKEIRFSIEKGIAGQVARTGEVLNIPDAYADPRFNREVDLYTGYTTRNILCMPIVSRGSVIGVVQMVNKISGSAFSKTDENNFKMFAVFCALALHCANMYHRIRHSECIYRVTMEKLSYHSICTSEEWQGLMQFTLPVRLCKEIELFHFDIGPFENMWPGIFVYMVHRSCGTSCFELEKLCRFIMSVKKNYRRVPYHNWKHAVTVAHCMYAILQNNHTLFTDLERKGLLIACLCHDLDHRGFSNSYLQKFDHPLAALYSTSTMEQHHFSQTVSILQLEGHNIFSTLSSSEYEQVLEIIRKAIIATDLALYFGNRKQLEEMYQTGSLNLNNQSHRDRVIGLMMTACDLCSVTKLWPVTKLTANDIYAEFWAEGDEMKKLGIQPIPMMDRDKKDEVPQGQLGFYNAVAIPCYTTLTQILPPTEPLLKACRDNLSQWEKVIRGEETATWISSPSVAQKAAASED
Sequence of 3',5'-cyclic-AMP phosphodiesterase 7B (Homo sapiens) (Q9NP56 whole entry): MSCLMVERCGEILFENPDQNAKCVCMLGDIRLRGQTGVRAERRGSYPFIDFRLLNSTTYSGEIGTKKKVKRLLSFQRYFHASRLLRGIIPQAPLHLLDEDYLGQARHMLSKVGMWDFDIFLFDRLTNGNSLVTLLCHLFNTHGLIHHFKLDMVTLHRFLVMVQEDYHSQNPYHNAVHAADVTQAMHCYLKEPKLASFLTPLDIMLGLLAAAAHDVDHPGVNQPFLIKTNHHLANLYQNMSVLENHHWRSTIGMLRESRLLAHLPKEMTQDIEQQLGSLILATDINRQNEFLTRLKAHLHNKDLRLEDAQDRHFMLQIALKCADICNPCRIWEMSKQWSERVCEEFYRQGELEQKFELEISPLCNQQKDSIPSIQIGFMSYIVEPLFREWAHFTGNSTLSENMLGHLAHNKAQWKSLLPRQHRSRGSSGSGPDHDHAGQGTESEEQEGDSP
Sequence of High affinity 3',5'-cyclic-AMP phosphodiesterase 7A (Homo sapiens) (Q13946 whole entry): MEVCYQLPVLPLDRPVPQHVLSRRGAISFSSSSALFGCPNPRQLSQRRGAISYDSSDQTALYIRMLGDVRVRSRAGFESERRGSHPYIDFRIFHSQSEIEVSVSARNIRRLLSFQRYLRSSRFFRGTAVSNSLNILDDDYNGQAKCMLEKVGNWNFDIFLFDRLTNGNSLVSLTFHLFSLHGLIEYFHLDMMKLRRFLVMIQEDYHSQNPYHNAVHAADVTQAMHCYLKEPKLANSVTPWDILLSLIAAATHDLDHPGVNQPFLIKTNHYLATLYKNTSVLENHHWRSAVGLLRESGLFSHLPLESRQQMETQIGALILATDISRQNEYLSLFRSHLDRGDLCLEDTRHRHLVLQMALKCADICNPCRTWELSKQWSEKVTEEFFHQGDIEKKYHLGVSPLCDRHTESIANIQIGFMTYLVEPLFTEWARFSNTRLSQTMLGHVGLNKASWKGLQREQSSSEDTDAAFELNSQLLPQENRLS
Sequence of cGMP-inhibited 3',5'-cyclic phosphodiesterase 3A (Q14432 whole entry): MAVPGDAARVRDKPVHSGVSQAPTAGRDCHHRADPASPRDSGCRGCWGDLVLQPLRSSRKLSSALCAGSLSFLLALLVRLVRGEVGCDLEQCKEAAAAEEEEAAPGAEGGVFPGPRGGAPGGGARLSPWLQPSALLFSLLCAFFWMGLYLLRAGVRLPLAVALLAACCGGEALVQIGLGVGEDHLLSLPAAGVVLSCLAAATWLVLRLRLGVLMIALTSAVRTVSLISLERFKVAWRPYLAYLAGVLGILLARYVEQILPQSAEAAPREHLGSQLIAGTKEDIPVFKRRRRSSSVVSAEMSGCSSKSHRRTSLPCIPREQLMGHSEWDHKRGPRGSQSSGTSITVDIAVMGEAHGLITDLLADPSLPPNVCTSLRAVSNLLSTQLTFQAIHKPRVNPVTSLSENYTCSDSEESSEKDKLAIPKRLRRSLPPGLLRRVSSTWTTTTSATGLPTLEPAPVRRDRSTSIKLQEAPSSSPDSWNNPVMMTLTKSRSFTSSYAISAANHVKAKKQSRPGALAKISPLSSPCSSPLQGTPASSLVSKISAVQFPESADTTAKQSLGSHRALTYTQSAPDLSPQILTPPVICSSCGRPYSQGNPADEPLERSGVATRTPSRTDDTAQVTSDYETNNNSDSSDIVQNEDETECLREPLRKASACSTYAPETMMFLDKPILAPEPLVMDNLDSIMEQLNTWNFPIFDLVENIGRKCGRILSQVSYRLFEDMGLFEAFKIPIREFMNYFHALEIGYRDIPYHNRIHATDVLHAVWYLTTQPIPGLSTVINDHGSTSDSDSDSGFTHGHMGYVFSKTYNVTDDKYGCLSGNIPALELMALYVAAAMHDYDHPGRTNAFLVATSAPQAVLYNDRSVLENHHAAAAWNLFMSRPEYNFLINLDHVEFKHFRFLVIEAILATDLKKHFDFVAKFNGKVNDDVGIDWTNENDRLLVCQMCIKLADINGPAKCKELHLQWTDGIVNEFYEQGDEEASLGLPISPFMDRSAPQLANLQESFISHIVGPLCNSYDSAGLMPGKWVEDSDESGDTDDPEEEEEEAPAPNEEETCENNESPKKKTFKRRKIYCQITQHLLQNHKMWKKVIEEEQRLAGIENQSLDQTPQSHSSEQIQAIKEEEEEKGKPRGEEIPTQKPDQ
Sequence of Dual specificity calcium/calmodulin-dependent 3',5'-cyclic nucleotide phosphodiesterase 1A (P54750 whole entry): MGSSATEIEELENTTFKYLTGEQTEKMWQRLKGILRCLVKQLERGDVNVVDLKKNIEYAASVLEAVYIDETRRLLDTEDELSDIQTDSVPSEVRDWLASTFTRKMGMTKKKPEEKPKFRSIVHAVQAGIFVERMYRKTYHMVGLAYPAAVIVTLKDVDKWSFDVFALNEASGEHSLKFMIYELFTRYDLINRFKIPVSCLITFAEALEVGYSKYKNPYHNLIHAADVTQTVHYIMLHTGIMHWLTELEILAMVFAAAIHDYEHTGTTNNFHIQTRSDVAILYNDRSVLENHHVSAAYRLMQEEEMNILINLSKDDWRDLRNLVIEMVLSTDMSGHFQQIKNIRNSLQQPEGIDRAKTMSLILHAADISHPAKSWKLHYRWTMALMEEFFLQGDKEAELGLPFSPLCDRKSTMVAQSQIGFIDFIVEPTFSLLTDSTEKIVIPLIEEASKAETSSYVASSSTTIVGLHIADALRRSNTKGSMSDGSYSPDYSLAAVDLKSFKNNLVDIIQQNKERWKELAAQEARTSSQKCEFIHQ
Sequence of High affinity cGMP-specific 3',5'-cyclic phosphodiesterase 9A (Homo sapiens) (O76083 whole entry): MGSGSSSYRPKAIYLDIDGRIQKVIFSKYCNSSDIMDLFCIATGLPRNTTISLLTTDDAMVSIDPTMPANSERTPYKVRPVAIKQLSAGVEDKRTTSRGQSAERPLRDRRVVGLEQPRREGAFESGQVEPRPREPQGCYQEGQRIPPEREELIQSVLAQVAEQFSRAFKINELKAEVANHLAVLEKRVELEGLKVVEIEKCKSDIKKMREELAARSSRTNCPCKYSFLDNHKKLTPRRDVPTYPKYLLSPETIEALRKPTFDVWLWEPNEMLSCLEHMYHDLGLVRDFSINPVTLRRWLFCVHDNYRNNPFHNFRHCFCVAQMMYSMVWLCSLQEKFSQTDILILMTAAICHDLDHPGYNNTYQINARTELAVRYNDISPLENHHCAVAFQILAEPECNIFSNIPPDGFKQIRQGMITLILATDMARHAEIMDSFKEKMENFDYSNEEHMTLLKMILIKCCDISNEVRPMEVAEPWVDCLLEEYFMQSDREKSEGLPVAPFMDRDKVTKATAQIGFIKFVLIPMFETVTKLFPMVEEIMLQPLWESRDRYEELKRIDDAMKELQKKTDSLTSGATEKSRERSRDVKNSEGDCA

Structure (SMILES)	IC50 [1] [µM]	other results
COc1ccc(-c2nnc3n2N=C(c2cc(OC)ccc2OC)CS3)cc1	10.1	–
COc1cccc(OC)c1C1=Nn2c(nnc2-c2ccccc2C)SC1	14.1	–
COc1cccc(C2=Nn3c(nnc3-c3ccc(OC)c(OC)c3)SC2)c1	9	–
COc1ccc(-c2nnc3n2N=C(c2cc(OC)ccc2OC)CS3)c(OC)c1	5.3	–
COc1cc(OC)cc(-c2nnc3n2N=C(c2cc(OC)ccc2OC)CS3)c1	12.7	–
COc1ccc(OC)c(-c2nnc3n2N=C(c2c(OC)cccc2OC)CS3)c1	> 20	–
CCOc1ccccc1-c1nnc2n1N=C(c1cc(OC)ccc1OC)CS2	13.4	–
COc1ccc(C2=Nn3c(nnc3-c3ccc(OC)cc3OC)SC2)cc1	> 20	–
COc1ccc(-c2nnc3n2N=C(c2cccc(OC)c2)CS3)cc1	8.4	–
COc1cccc(C2=Nn3c(nnc3-c3cccc(OC)c3OC)SC2)c1	> 20	–
COc1cccc(-c2nnc3n2N=C(c2c(OC)cccc2OC)CS3)c1	> 20	–
COc1ccc(-c2nnc3n2N=C(c2ccccc2OC)CS3)cc1	14.1	–
COc1cccc(C2=Nn3c(nnc3-c3ccccc3O)SC2)c1	14.1	–
COc1ccc(C2=Nn3c(nnc3-c3ccc(OC)c(OC)c3)SC2)c(OC)c1	6.7	–
COc1cccc(-c2nnc3n2N=C(c2cc(OC)ccc2OC)CS3)c1	12.6	–
COc1ccc(C2=Nn3c(nnc3-c3ccccc3C)SC2)cc1	12.5	–
CCOc1ccccc1-c1nnc2n1N=C(c1cccc(OC)c1)CS2	11.2	–
COc1ccc(OC)c(C2=Nn3c(nnc3-c3cccc(OC)c3OC)SC2)c1	11.9	–

Structure (SMILES)	IC50 [1] [µM]	other results
CCOc1ccccc1-c1nnc2n1N=C(c1ccc(OC)cc1)CS2	4.5	–
COc1ccc(C2=Nn3c(nnc3-c3ccccc3OC)SC2)cc1OC	–	IC50 [2]: > 50 µM; IC50 [3]: > 50 µM; IC50 [4]: > 50 µM; Activity [5]: inactive; Activity [6]: inactive; Activity [7]: inactive; IC50 [8]: > 50 µM; IC50 [9]: > 50 µM; IC50 [10]: > 50 µM
COc1ccc(OC)c(C2=Nn3c(nnc3-c3cc(OC)ccc3OC)SC2)c1	11.9	–
COc1ccc(OC)c(C2=Nn3c(nnc3-c3ccc(OC)c(OC)c3)SC2)c1	6.9	–
COc1cccc(OC)c1C1=Nn2c(nnc2-c2ccccc2O)SC1	> 20	–
COc1ccc(OC)c(C2=Nn3c(nnc3-c3ccccc3O)SC2)c1	> 20	–
COc1cccc(C2=Nn3c(nnc3-c3cc(OC)ccc3OC)SC2)c1	8	–
COc1ccc(C2=Nn3c(nnc3-c3cc(OC)ccc3OC)SC2)cc1	1.7	–
COc1cccc(-c2nnc3n2N=C(c2ccc(OC)c(OC)c2)CS3)c1	0.126	–
COc1ccc(C2=Nn3c(nnc3-c3ccccc3O)SC2)cc1	8.4	–
COc1cccc(C2=Nn3c(nnc3-c3ccccc3C)SC2)c1	3.2	–
COc1ccc(C2CNC(=O)C2)cc1OC1CCCC1 (configuration not stated) [ROLIPRAM]	–	IC50 [2]: > 50 µM; Activity [3]: inactive; Activity [4]: inactive; Activity [5]: inactive; Activity [6]: inactive; Activity [7]: inactive; Activity [8]: inactive
COc1ccc(-c2nnc3n2N=C(c2ccc(OC)cc2OC)CS3)cc1	13.4	–
COc1ccc(-c2nnc3n2N=C(c2ccccc2OC)CS3)cc1OC	8.9	–
CCOc1ccccc1-c1nnc2n1N=C(c1c(OC)cccc1OC)CS2	> 20	–
COc1ccc(C2=Nn3c(nnc3-c3cc(OC)ccc3OC)SC2)c(OC)c1	7.5	–
COc1ccccc1C1=Nn2c(nnc2-c2cccc(OC)c2OC)SC1	> 20	–

Further lines, with some results ahead:

IC50 [1] [µM]	Structure (SMILES)	other results
0.177	COc1ccc(C2=Nn3c(nnc3-c3ccc(OC)c(OC)c3)SC2)cc1OC	–
19.7	COc1ccc(-c2nnc3n2N=C(c2c(OC)cccc2OC)CS3)cc1	–
> 20	COc1ccc(-c2nnc3n2N=C(c2c(OC)cccc2OC)CS3)c(OC)c1	–
> 20	COc1cccc(-c2nnc3n2N=C(c2c(OC)cccc2OC)CS3)c1OC	–
13.4	COc1cccc(C2=Nn3c(nnc3-c3ccc(OC)cc3OC)SC2)c1	–
14.1	COc1ccccc1C1=Nn2c(nnc2-c2ccccc2C)SC1	–
14.1	COc1cccc(-c2nnc3n2N=C(c2ccc(OC)cc2OC)CS3)c1	–
> 20	COc1ccc(C2=Nn3c(nnc3-c3cccc(OC)c3OC)SC2)c(OC)c1	–
> 20	COc1cc(OC)cc(-c2nnc3n2N=C(c2ccc(OC)cc2OC)CS3)c1	–
0.05	COc1cc(OC)cc(-c2nnc3n2N=C(c2ccc(OC)c(OC)c2)CS3)c1	–
> 20	CCOc1ccccc1-c1nnc2n1N=C(c1ccc(OC)cc1OC)CS2	–
6.3	COc1ccc(OC)c(C2=Nn3c(nnc3-c3ccccc3C)SC2)c1	–
> 20	COc1ccc(C2=Nn3c(nnc3-c3ccc(OC)cc3OC)SC2)c(OC)c1	–
13.4	COc1cccc(C2=Nn3c(nnc3-c3cc(OC)cc(OC)c3)SC2)c1	–
> 20	COc1ccc(C2=Nn3c(nnc3-c3ccccc3C)SC2)c(OC)c1	–
8.4	COc1ccc(C2=Nn3c(nnc3-c3ccc(OC)cc3)SC2)cc1	–
7.5	COc1ccc(C2=Nn3c(nnc3-c3ccc(OC)c(OC)c3)SC2)cc1	–
8.9	COc1ccc(OC)c(C2=Nn3c(nnc3-c3ccccc3OC)SC2)c1	–
20	COc1ccccc1C1=Nn2c(nnc2-c2ccccc2OC)SC1	–

IC50 [1] [µM]	Structure (SMILES)	other results
0.0889	COc1ccc(-c2nnc3n2N=C(c2ccc(OC)c(OC)c2)CS3)cc1	–
19.6	COc1ccc(OC)c(-c2nnc3n2N=C(c2ccccc2OC)CS3)c1	–
> 20	COc1ccccc1C1=Nn2c(nnc2-c2ccccc2O)SC1	–
12.6	COc1cccc(C2=Nn3c(nnc3-c3cccc(OC)c3)SC2)c1	–
> 20	COc1ccc(C2=Nn3c(nnc3-c3cccc(OC)c3OC)SC2)cc1	–
> 20	COc1ccc(C2=Nn3c(nnc3-c3ccccc3OC)SC2)cc1	–
12.6	COc1ccc(C2=Nn3c(nnc3-c3cccc(OC)c3)SC2)cc1	–
13.4	COc1cc(OC)cc(-c2nnc3n2N=C(c2ccccc2OC)CS3)c1	–
12	COc1cccc(C2=Nn3c(nnc3-c3ccccc3OC)SC2)c1	–
0.079	COc1ccc(-c2nnc3n2N=C(c2ccc(OC)c(OC)c2)CS3)c(OC)c1	–
> 20	CCOc1ccccc1-c1nnc2n1N=C(c1ccccc1OC)CS2	–
15	COc1ccc(C2=Nn3c(nnc3-c3ccccc3OC)SC2)c(OC)c1	–
19.6	COc1cc(OC)cc(-c2nnc3n2N=C(c2c(OC)cccc2OC)CS3)c1	–
9.5	COc1ccc(C2=Nn3c(nnc3-c3cc(OC)cc(OC)c3)SC2)cc1	–
19.7	COc1ccc(-c2nnc3n2N=C(c2ccccc2OC)CS3)c(OC)c1	–
> 20	COc1ccc(C2=Nn3c(nnc3-c3ccccc3O)SC2)c(OC)c1	–
14.1	COc1ccc(-c2nnc3n2N=C(c2c(OC)cccc2OC)CS3)cc1OC	–
13.4	COc1cccc(-c2nnc3n2N=C(c2ccccc2OC)CS3)c1	–
> 20	COc1ccccc1-c1nnc2n1N=C(c1c(OC)cccc1OC)CS2	–
